Source: ChEMBL document CHEMBL5058577, “EUbOPEN Chemogenomics Library 2 (Multiplex)” (2022)

Tested on: U2OS
Assay: Multiplex assay against U2OS
Assay type: toxicity, cell-based
Details: human
Summary of the method: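 Tubulin, mitochondrial-mass and membrane-permeability phenotypes are per cents of healthy-nucleus cells. Cells were gated by CellPathfinder machine learning into Hoechst high-intensity objects or normal cells, normal cells into healthy, pyknosed or fragmented nuclei, and pyknosed cells into mitotic or apoptotic. Before that, live cells stained at seeding with Hoechst33342, BioTracker Green Microtubule Cytoskeleton Dye, MitoTracker Red and Annexin V Alexa Fluor 680 were imaged on a CQ1 microscope at 37°C and 5% CO2 after compound addition.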

[1] = 12 h, 1 µM, compound concentration 1 uM, replicate 1
[2] = 12 h, 1 µM, compound concentration 1 uM, replicate 2
[3] = 12 h, 10 µM, compound concentration 10 uM, replicate 1
[4] = 12 h, 10 µM, compound concentration 10 uM, replicate 2
[5] = 24 h, 1 µM, compound concentration 1 uM, replicate 1
[6] = 24 h, 1 µM, compound concentration 1 uM, replicate 2
[7] = 24 h, 10 µM, compound concentration 10 uM, replicate 1
[8] = 24 h, 10 µM, compound concentration 10 uM, replicate 2
[9] = 48 h, 1 µM, compound concentration 1 uM, replicate 1
[10] = 48 h, 1 µM, compound concentration 1 uM, replicate 2
[11] = 48 h, 10 µM, compound concentration 10 uM, replicate 1
[12] = 48 h, 10 µM, compound concentration 10 uM, replicate 2

## CCOc1c2c(c(OCC)c3ncccc13)CN(c1ccc(CS(=O)(=O)NC(=O)Cc3ccccc3OC)cc1C)C2=O
[1]
  Population Apoptotic (%): 64%
  Population Fragmented Nuclei (%): 22%
  Population Healthy Nuclei (%): 70%
  Population Hoechst High Intensity Objects (%): 2%
  Population Membrane Permeable-Phenotype (%): 7%
  Population Mitochondria Different-Phenotype (%): 3%
  Population Mitotic Cells (%): 35%
  Population Normal (%): 97%
  Population Pyknosed Nuclei (%): 7%
  Population Tubulin-Different-Phenotype (%): 2%
  Total Cell Count: 189
[2]
  Population Apoptotic (%): 100%
  Population Fragmented Nuclei (%): 13%
  Population Healthy Nuclei (%): 82%
  Population Hoechst High Intensity Objects (%): 1%
  Population Membrane Permeable-Phenotype (%): 9%
  Population Mitotic Cells (%): 0%
  Population Normal (%): 98%
  Population Pyknosed Nuclei (%): 4%
  Population Tubulin-Different-Phenotype (%): 6%
  Total Cell Count: 93
[3]
  Population Apoptotic (%): 81%
  Population Fragmented Nuclei (%): 30%
  Population Healthy Nuclei (%): 63%
  Population Hoechst High Intensity Objects (%): 2%
  Population Membrane Permeable-Phenotype (%): 5%
  Population Mitochondria Different-Phenotype (%): 3%
  Population Mitotic Cells (%): 18%
  Population Normal (%): 97%
  Population Pyknosed Nuclei (%): 6%
  Population Tubulin-Different-Phenotype (%): 2%
  Total Cell Count: 248
[4]
  Population Apoptotic (%): 80%
  Population Fragmented Nuclei (%): 21%
  Population Healthy Nuclei (%): 75%
  Population Membrane Permeable-Phenotype (%): 8%
  Population Mitochondria Different-Phenotype (%): 6%
  Population Mitotic Cells (%): 20%
  Population Pyknosed Nuclei (%): 3%
  Population Tubulin-Different-Phenotype (%): 3%
  Total Cell Count: 136
[5]
  Population Apoptotic (%): 80%
  Population Fragmented Nuclei (%): 21%
  Population Healthy Nuclei (%): 71%
  Population Hoechst High Intensity Objects (%): 3%
  Population Membrane Permeable-Phenotype (%): 4%
  Population Mitochondria Different-Phenotype (%): 0%
  Population Mitotic Cells (%): 20%
  Population Normal (%): 96%
  Population Pyknosed Nuclei (%): 6%
  Population Tubulin-Different-Phenotype (%): 1%
  Total Cell Count: 235
[6]
  Population Apoptotic (%): 100%
  Population Fragmented Nuclei (%): 19%
  Population Healthy Nuclei (%): 76%
  Population Hoechst High Intensity Objects (%): 1%
  Population Membrane Permeable-Phenotype (%): 7%
  Population Mitochondria Different-Phenotype (%): 4%
  Population Mitotic Cells (%): 0%
  Population Normal (%): 98%
  Population Pyknosed Nuclei (%): 4%
  Population Tubulin-Different-Phenotype (%): 4%
  Total Cell Count: 125
[7]
  Population Apoptotic (%): 76%
  Population Fragmented Nuclei (%): 27%
  Population Healthy Nuclei (%): 61%
  Population Hoechst High Intensity Objects (%): 3%
  Population Membrane Permeable-Phenotype (%): 6%
  Population Mitochondria Different-Phenotype (%): 2%
  Population Mitotic Cells (%): 23%
  Population Normal (%): 96%
  Population Pyknosed Nuclei (%): 10%
  Population Tubulin-Different-Phenotype (%): 1%
  Total Cell Count: 285
[8]
  Population Apoptotic (%): 100%
  Population Fragmented Nuclei (%): 17%
  Population Healthy Nuclei (%): 76%
  Population Hoechst High Intensity Objects (%): 0%
  Population Mitotic Cells (%): 0%
  Population Normal (%): 99%
  Population Pyknosed Nuclei (%): 5%
  Population Tubulin-Different-Phenotype (%): 5%
  Total Cell Count: 152
[9]
  Population Apoptotic (%): 85%
  Population Fragmented Nuclei (%): 19%
  Population Healthy Nuclei (%): 74%
  Population Hoechst High Intensity Objects (%): 2%
  Population Membrane Permeable-Phenotype (%): 3%
  Population Mitochondria Different-Phenotype (%): 1%
  Population Mitotic Cells (%): 15%
  Population Normal (%): 97%
  Population Pyknosed Nuclei (%): 5%
  Population Tubulin-Different-Phenotype (%): 2%
  Total Cell Count: 344
[10]
  Population Apoptotic (%): 100%
  Population Fragmented Nuclei (%): 17%
  Population Healthy Nuclei (%): 79%
  Population Hoechst High Intensity Objects (%): 4%
  Population Membrane Permeable-Phenotype (%): 7%
  Population Mitochondria Different-Phenotype (%): 3%
  Population Mitotic Cells (%): 0%
  Population Normal (%): 95%
  Population Pyknosed Nuclei (%): 2%
  Population Tubulin-Different-Phenotype (%): 5%
  Total Cell Count: 167
[11]
  Population Apoptotic (%): 91%
  Population Fragmented Nuclei (%): 19%
  Population Healthy Nuclei (%): 71%
  Population Hoechst High Intensity Objects (%): 2%
  Population Membrane Permeable-Phenotype (%): 5%
  Population Mitochondria Different-Phenotype (%): 1%
  Population Mitotic Cells (%): 8%
  Population Normal (%): 97%
  Population Pyknosed Nuclei (%): 9%
  Population Tubulin-Different-Phenotype (%): 2%
  Total Cell Count: 385
[12]
  Population Apoptotic (%): 100%
  Population Fragmented Nuclei (%): 18%
  Population Healthy Nuclei (%): 74%
  Population Membrane Permeable-Phenotype (%): 8%
  Population Mitochondria Different-Phenotype (%): 4%
  Population Mitotic Cells (%): 0%
  Population Pyknosed Nuclei (%): 6%
  Population Tubulin-Different-Phenotype (%): 3%
  Total Cell Count: 236

## CSc1ccccc1N1CCN(CCCCCC(=O)NC2CCCc3ccccc32)CC1.Cl (configuration not stated)
[1]
  Population Apoptotic (%): 62%
  Population Fragmented Nuclei (%): 22%
  Population Healthy Nuclei (%): 61%
  Population Hoechst High Intensity Objects (%): 9%
  Population Membrane Permeable-Phenotype (%): 73%
  Population Mitochondria Different-Phenotype (%): 71%
  Population Mitotic Cells (%): 37%
  Population Normal (%): 90%
  Population Pyknosed Nuclei (%): 15%
  Population Tubulin-Different-Phenotype (%): 88%
  Total Cell Count: 222
[2]
  Population Apoptotic (%): 36%
  Population Fragmented Nuclei (%): 24%
  Population Healthy Nuclei (%): 63%
  Population Hoechst High Intensity Objects (%): 3%
  Population Membrane Permeable-Phenotype (%): 51%
  Population Mitochondria Different-Phenotype (%): 85%
  Population Mitotic Cells (%): 63%
  Population Normal (%): 96%
  Population Pyknosed Nuclei (%): 11%
  Population Tubulin-Different-Phenotype (%): 72%
  Total Cell Count: 101
[3]
  Population Apoptotic (%): 70%
  Population Fragmented Nuclei (%): 41%
  Population Healthy Nuclei (%): 39%
  Population Hoechst High Intensity Objects (%): 8%
  Population Membrane Permeable-Phenotype (%): 67%
  Population Mitochondria Different-Phenotype (%): 90%
  Population Mitotic Cells (%): 29%
  Population Normal (%): 91%
  Population Pyknosed Nuclei (%): 18%
  Population Tubulin-Different-Phenotype (%): 96%
  Total Cell Count: 221
[4]
  Population Apoptotic (%): 84%
  Population Fragmented Nuclei (%): 23%
  Population Healthy Nuclei (%): 55%
  Population Hoechst High Intensity Objects (%): 4%
  Population Membrane Permeable-Phenotype (%): 60%
  Population Mitochondria Different-Phenotype (%): 92%
  Population Mitotic Cells (%): 16%
  Population Normal (%): 95%
  Population Pyknosed Nuclei (%): 21%
  Population Tubulin-Different-Phenotype (%): 98%
  Total Cell Count: 125
[5]
  Population Apoptotic (%): 54%
  Population Fragmented Nuclei (%): 22%
  Population Healthy Nuclei (%): 60%
  Population Hoechst High Intensity Objects (%): 6%
  Population Membrane Permeable-Phenotype (%): 63%
  Population Mitochondria Different-Phenotype (%): 63%
  Population Mitotic Cells (%): 45%
  Population Normal (%): 94%
  Population Pyknosed Nuclei (%): 17%
  Population Tubulin-Different-Phenotype (%): 75%
  Total Cell Count: 250
[6]
  Population Apoptotic (%): 58%
  Population Fragmented Nuclei (%): 25%
  Population Healthy Nuclei (%): 58%
  Population Hoechst High Intensity Objects (%): 2%
  Population Membrane Permeable-Phenotype (%): 46%
  Population Mitochondria Different-Phenotype (%): 74%
  Population Mitotic Cells (%): 41%
  Population Normal (%): 97%
  Population Pyknosed Nuclei (%): 15%
  Population Tubulin-Different-Phenotype (%): 63%
  Total Cell Count: 111
[7]
  Population Apoptotic (%): 89%
  Population Fragmented Nuclei (%): 44%
  Population Healthy Nuclei (%): 28%
  Population Hoechst High Intensity Objects (%): 6%
  Population Membrane Permeable-Phenotype (%): 79%
  Population Mitochondria Different-Phenotype (%): 81%
  Population Mitotic Cells (%): 10%
  Population Normal (%): 93%
  Population Pyknosed Nuclei (%): 26%
  Population Tubulin-Different-Phenotype (%): 91%
  Total Cell Count: 219
[8]
  Population Apoptotic (%): 94%
  Population Fragmented Nuclei (%): 19%
  Population Healthy Nuclei (%): 44%
  Population Hoechst High Intensity Objects (%): 10%
  Population Membrane Permeable-Phenotype (%): 90%
  Population Mitochondria Different-Phenotype (%): 56%
  Population Mitotic Cells (%): 5%
  Population Normal (%): 89%
  Population Pyknosed Nuclei (%): 37%
  Population Tubulin-Different-Phenotype (%): 97%
  Total Cell Count: 112
[9]
  Population Apoptotic (%): 64%
  Population Fragmented Nuclei (%): 25%
  Population Healthy Nuclei (%): 53%
  Population Hoechst High Intensity Objects (%): 8%
  Population Membrane Permeable-Phenotype (%): 42%
  Population Mitochondria Different-Phenotype (%): 56%
  Population Mitotic Cells (%): 35%
  Population Normal (%): 91%
  Population Pyknosed Nuclei (%): 21%
  Population Tubulin-Different-Phenotype (%): 50%
  Total Cell Count: 272
[10]
  Population Apoptotic (%): 95%
  Population Fragmented Nuclei (%): 28%
  Population Healthy Nuclei (%): 52%
  Population Hoechst High Intensity Objects (%): 5%
  Population Membrane Permeable-Phenotype (%): 41%
  Population Mitochondria Different-Phenotype (%): 63%
  Population Mitotic Cells (%): 4%
  Population Normal (%): 94%
  Population Pyknosed Nuclei (%): 18%
  Population Tubulin-Different-Phenotype (%): 44%
  Total Cell Count: 137
[11]
  Population Apoptotic (%): 98%
  Population Fragmented Nuclei (%): 43%
  Population Healthy Nuclei (%): 18%
  Population Hoechst High Intensity Objects (%): 15%
  Population Membrane Permeable-Phenotype (%): 77%
  Population Mitochondria Different-Phenotype (%): 33%
  Population Mitotic Cells (%): 1%
  Population Normal (%): 84%
  Population Pyknosed Nuclei (%): 38%
  Population Tubulin-Different-Phenotype (%): 75%
  Total Cell Count: 232
[12]
  Population Apoptotic (%): 100%
  Population Fragmented Nuclei (%): 25%
  Population Healthy Nuclei (%): 20%
  Population Hoechst High Intensity Objects (%): 11%
  Population Membrane Permeable-Phenotype (%): 85%
  Population Mitochondria Different-Phenotype (%): 45%
  Population Mitotic Cells (%): 0%
  Population Normal (%): 88%
  Population Pyknosed Nuclei (%): 54%
  Population Tubulin-Different-Phenotype (%): 95%
  Total Cell Count: 109
